Published values from different studies.
Lines come from different studies, so protocols differ.
Target: Vascular endothelial growth factor receptor 1 (FLT1, Homo sapiens, UniProt P17948)

SMILES	test	conditions	endpoint	value
CS(=O)(=O)N1CCCC(NC(=O)[C@H](CCC2CCCCC2)NC(=O)c2ccc(CNc3ncnc4c3nnn4-c3ccccc3)cc2)C1 (some centres unmarked)	cell-free assay, competition with immobilised ligand	0.1 µM	remaining binding	86%
CCCOc1ccc(OC)c(F)c1C(=O)c1ccc(C(=O)N[C@@H]2CNC[C@H]2NC(=O)c2ccc3[nH]ncc3c2)cc1	enzyme activity, inhibitor	10 µM	remaining activity	35%
Cc1cnc(NC2CCOCC2)nc1-n1cnc(C(=O)NC(CN)c2cc(F)cc(Cl)c2)c1 (centres unmarked)	enzyme activity, inhibitor, radiometric	1 µM	remaining activity	92%
COc1cc(-c2cn(C3CCc4c(F)cccc4N(CC(F)(F)F)C3=O)nn2)ccc1-n1cnc(C)c1 (centres unmarked)	cell-free assay, competition with immobilised ligand	1 µM	remaining binding	97%
O=C(Nc1cnn(-c2csc(C(=O)NC3COC3)c2)c1)Nc1c(F)cccc1Cl	enzyme activity, inhibitor	5 µM	remaining activity	86.1%
CCCS(=O)(=O)Nc1ccc(F)c(C(=O)c2c[nH]c3ncc(-c4ccc(Cl)cc4)cc23)c1F	enzyme activity, inhibitor	1 µM	inhibition	< 10%
CNC(=O)c1cc(Oc2ccc(NC(=O)Nc3ccc(Cl)c(C(F)(F)F)c3)cc2)ccn1	cell-free assay	0.5 µM	remaining signal	50.5%
C[C@@H](c1cccc(C#N)c1)n1cc(Cl)cc(C(N)=O)c1=N	cell-free assay, competition with immobilised ligand	1 µM	remaining binding	100%
Cc1ccc(NC(=O)c2ccc(C)c(C(F)(F)F)c2)cc1C#Cc1nn(C2CCC(O)CC2)c2ncnc(N)c12 (centres unmarked)	cell-free assay	10 µM	remaining signal	3%
C[C@H](c1ccc(F)cc1)N(Cc1cccc(C(=O)O)c1)C(=O)c1cnc2ccccc2c1	cell-free assay, competition with immobilised ligand	1 µM	remaining binding	100%
COc1cc(Nc2cnc(C#N)c(O[C@H](C)CN(C)C)n2)ncc1-c1cnn(C)c1	enzyme activity, inhibitor, radiometric	1 µM	remaining activity	90%
Nc1nc(NC2CCCCC2)sc1C(=O)c1ccccc1	enzyme activity, inhibitor	10 µM	remaining activity	57%
COCCOc1nc(-c2ccc(Cl)nc2)nc2c1CN(C(=O)c1ncn3ccccc13)CC2	cell-free assay, competition with immobilised ligand	0.1 µM	remaining binding	87%
Cc1sc(C(=O)NC2COC2)cc1-n1cc(NC(=O)Nc2c(F)cccc2Cl)cn1	enzyme activity, inhibitor	10 µM	remaining activity	84.1%
Cc1ccc(Nc2nccc(N(C)c3ccc4c(C)n(C)nc4c3)n2)cc1S(N)(=O)=O	enzyme activity, inhibitor	10 µM	inhibition	102%
CN(c1ncccc1CNc1nc(Nc2ccc3c(c2)CC(=O)N3)ncc1C(F)(F)F)S(C)(=O)=O	enzyme activity, inhibitor	1 µM	inhibition	80%
COc1cc2ncnc(Nc3ccc(Oc4ccccc4)c(C)c3C)c2cc1OC	enzyme activity, inhibitor	1 µM	inhibition	0%
Cc1nccc(COC(=O)N2C[C@@H]3[C@@H](CNC(=O)c4ccc5[nH]nnc5c4)[C@@H]3C2)n1	cell-free assay, competition with immobilised ligand	1 µM	remaining binding	100%
CC(C)(C)c1nc2c(s1)c1nc(N)ncc1c1ccc(NS(=O)(=O)c3c(F)cccc3F)c(F)c12	enzyme activity, inhibitor, radiometric	1 µM	remaining activity	111%
CCN(CC)c1ccc(C2=NNC(=O)CC2C)cc1[N+](=O)[O-] (centres unmarked)	enzyme activity, inhibitor	10 µM	remaining activity	104%
CNCc1ccc(-c2cc(-c3nc(-c4ccc(S(=O)(=O)C(C)C)cc4)cnc3N)on2)cc1	enzyme activity, inhibitor	0.4 µM	inhibition	50%
O=C1Nc2ccc(Cl)cc2C1=Cc1cc(Cl)c(O)c(Cl)c1	cell-free assay	0.5 µM	remaining signal	85%
O=C(N[C@H]1CCCCC/C=C\C2C[C@@]2(C(=O)O)NC(=O)[C@@H]2C[C@@H](Oc3ccncc3)CN2C1=O)OC1CCCC1 (some centres unmarked)	cell-free assay, competition with immobilised ligand	1 µM	remaining binding	100%
CCOc1cc(-c2nncn2C)ccc1Nc1ncc2cc(C)nc(NCC(C)(C)C)c2n1	enzyme activity, inhibitor, FRET	1 µM	inhibition	< 15%
CC1CCCN1c1nccc(-c2cnn3ncccc23)n1 (centres unmarked)	binding	1 µM	remaining binding	100%
Cc1ccc(C(=O)NCc2ccsc2)cc1C#Cc1cn(C(C)C)c2ncnc(N)c12	enzyme activity, inhibitor	1 µM	activity vs control	-1%
CCN(CC)CCNC(=O)c1c(C)[nH]c(/C=C2\C(=O)Nc3ccc(F)cc32)c1C	enzyme activity, inhibitor	10 µM	inhibition	102%
Cc1ccc(NC(=O)c2ccc(CN3CCN(C)CC3)cc2)cc1Nc1nc(-c2cccnc2)cs1	cell-free assay	0.5 µM	remaining signal	96.4%
Cc1cc(-n2nc(Cc3cc(F)cc(C(F)(F)F)c3)nc2C)ccc1C(N)=O	cell-free assay, competition with immobilised ligand	1 µM	remaining binding	100%
